Source: ChEMBL document CHEMBL1914430, “Synthesis of some new 1,3,5-trisubstituted pyrazolines bearing benzene sulfonamide as anticancer and anti-inflammatory agents” (Bioorg Med Chem Lett, 2011)

Experiments:
Assay type in all cases: functional
[1] = system: T47D; assay: Anticancer activity against human T47D cells after 48 hrs; conditions: for CC50: read-out: LC50 (the source's name)
Outline: (§1)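 NCI ~60 human tumour cell line panel with a 48 h incubation. GI50 is the concentration giving a 50% fall in net growth, TGI gives total growth inhibition, and LC50 gives a net 50% loss of initial cells. An effect not reached or exceeded is reported as greater or less than the highest or lowest concentration tested.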

[2] = system: BT-549; assay: Anticancer activity against human BT549 cells after 48 hrs; conditions: BT-549, 48 h; for CC50: read-out: LC50 (the source's name)
Outline: (§2)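 NCI Drug Evaluation Branch 60-cell-line screen across leukemia, melanoma, lung, colon, CNS, ovarian, renal, prostate and breast panels. The incubation period is 48 h. Parameters are derived from dose–response data: GI50 is the concentration giving 50% decrease in net growth, TGI is total growth inhibition, and LC50 is net 50% loss of initial cells. Values beyond the tested range are reported as greater or less than the maximum or minimum concentration.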

[3] = system: SN12C; assay: Anticancer activity against human SN12C cells after 48 hrs
Outline: (§3)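 NCI 60-line panel protocol with a 48 h incubation. Per line: GI50 = concentration giving 50% decrease in net cell growth; TGI = total growth inhibition; LC50 = net 50% loss of initial cells. When the level was not reached or was exceeded, the value is given as greater or less than the highest or lowest concentration tested.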

[4] = system: A498; assay: Anticancer activity against human A498 cells after 48 hrs; conditions: A498, 48 h; for CC50: read-out: LC50 (the source's name); outline: as §2
[5] = system: UO-31; assay: Anticancer activity against human UO31 cells after 48 hrs; conditions: UO-31, 48 h; for CC50: read-out: LC50 (the source's name); outline: as §1
[6] = system: SK-OV-3; assay: Anticancer activity against human SKOV3 cells after 48 hrs; conditions: SK-OV-3, 48 h; for CC50: read-out: LC50 (the source's name); outline: as §3
[7] = system: UACC-62; assay: Anticancer activity against human UACC62 cells after 48 hrs; conditions: UACC-62, 48 h; outline: as §1
[8] = system: Rattus norvegicus; assay: Antiinflammatory activity in Wistar rat assessed as inhibition of carrageenan-induced hind paw edema at 20 mg/kg, po administered 30 mins before carrageenan challenge measured after 3 hrs by plethysmometer
Outline: (§4)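 Wistar rats of either sex, 150–175 g, fasted 16 h, n = 6 per group. Compound given orally at 20 mg/kg as a suspension in 1% CMC in water (10 mL/kg); controls got vehicle only. After 30 min, 0.1 mL of 1% carrageenan in saline was injected subplantar into the left hind paw. Paw volume was measured by plethysmometer at 0, 3 and 5 h. Inhibition = (1 − Vt/Vc) × 100, reported as mean ± SEM.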

[9] = system: NCI-H322M; assay: Anticancer activity against human NCI-H322M cells after 48 hrs; outline: as §3
[10] = system: SF-295; assay: Anticancer activity against human SF295 cells after 48 hrs; conditions: SF-295, 48 h; outline: as §3
[11] = system: UACC-257; assay: Anticancer activity against human UACC257 cells after 48 hrs; conditions: UACC-257, 48 h; outline: as §1
[12] = system: COLO 205; assay: Anticancer activity against human COLO205 cells after 48 hrs; conditions: COLO 205, 48 h; outline: as §2
[13] = system: SNB-19; assay: Anticancer activity against human SNB19 cells after 48 hrs; conditions: SNB-19, 48 h; for CC50: read-out: LC50 (the source's name); outline: as §3
[14] = system: RXF 393; assay: Anticancer activity against human RXF393 cells after 48 hrs; conditions: RXF 393, 48 h; outline: as §3
[15] = system: Rattus norvegicus; assay: Antiinflammatory activity in Wistar rat assessed as inhibition of carrageenan-induced hind paw edema at 20 mg/kg, po administered 30 mins before carrageenan challenge measured after 5 hrs by plethysmometer; outline: as §4
[16] = system: EKVX; assay: Anticancer activity against human EKVX cells after 48 hrs; conditions: for CC50: read-out: LC50 (the source's name); outline: as §2
[17] = system: TK-10; assay: Anticancer activity against human TK10 cells after 48 hrs; conditions: TK-10, 48 h; outline: as §1
[18] = system: CAKI-1; assay: Anticancer activity against human Caki1 cells after 48 hrs; conditions: CAKI-1, 48 h; outline: as §2
[19] = system: OVCAR-3; assay: Anticancer activity against human OVCAR3 cells after 48 hrs; conditions: OVCAR-3, 48 h; outline: as §3
[20] = system: HCT-116; assay: Anticancer activity against human HCT116 cells after 48 hrs; conditions: HCT-116, 48 h; for CC50: read-out: LC50 (the source's name); outline: as §2
[21] = system: A549; assay: Anticancer activity against human A549 cells after 48 hrs; conditions: A549, 48 h; outline: as §2
[22] = system: HOP-62; assay: Anticancer activity against human HOP62 cells after 48 hrs; conditions: HOP-62, 48 h; outline: as §2
[23] = system: Malme-3M; assay: Anticancer activity against human MALME-3M cells after 48 hrs; conditions: for CC50: read-out: LC50 (the source's name); outline: as §2
[24] = system: NCI-H23; assay: Anticancer activity against human NCI-H23 cells after 48 hrs; conditions: NCI-H23, 48 h; outline: as §3
[25] = system: K562; assay: Anticancer activity against human K562 cells after 48 hrs; conditions: K562, 48 h; outline: as §2
[26] = system: NCI-H522; assay: Anticancer activity against human NCI-H522 cells after 48 hrs; conditions: NCI-H522, 48 h; outline: as §3
[27] = system: SF-539; assay: Anticancer activity against human SF539 cells after 48 hrs; conditions: SF-539, 48 h; outline: as §3
[28] = system: MCF7; assay: Anticancer activity against human MCF7 cells after 48 hrs; conditions: MCF7, 48 h; outline: as §2
[29] = system: KM12; assay: Anticancer activity against human KM12 cells after 48 hrs; conditions: KM12, 48 h; outline: as §2

COc1ccc(C2CC(c3cc(Cl)c(C)cc3O)=NN2c2ccc(S(N)(=O)=O)cc2)cc1OC (stereo unspecified)
GI50 [1]: 3.1 µM
TGI [1]: 13.3 µM
CC50 [1]: > 100 µM
GI50 [2]: 3.03 µM
TGI [2]: 13.4 µM
CC50 [2]: 95.6 µM
GI50 [3]: 3.7 µM
LC50 [3]: > 100 µM
TGI [3]: 30 µM
GI50 [4]: 3.98 µM
TGI [4]: 24.7 µM
CC50 [4]: > 100 µM
GI50 [5]: 3.3 µM
CC50 [5]: > 100 µM
GI50 [6]: 4.51 µM
TGI [6]: 38.3 µM
CC50 [6]: > 100 µM
GI50 [7]: 3.13 µM
LC50 [7]: 43.3 µM
TGI [7]: 12.9 µM
inhibition in vivo at 20 mg/kg [8]: 60.5%
GI50 [9]: 4.45 µM
LC50 (net 50% loss of initial cells) [9]: > 100 µM
TGI [9]: 39.7 µM
GI50 [10]: 2.7 µM
LC50 (concentration giving net 50% loss of initial cells) [10]: 0.34 µM
TGI [10]: 6.24 µM
GI50 [11]: 4.22 µM
LC50 [11]: > 100 µM
TGI [11]: 19.7 µM
GI50 [12]: 1.93 µM
LC50 (concentration giving net 50% loss of initial cells) [12]: 6.02 µM
TGI [12]: 3.41 µM
GI50 [13]: 5.53 µM
TGI [13]: 89.3 µM
CC50 [13]: > 100 µM
GI50 [14]: 2.88 µM
LC50 [14]: 31.4 µM
TGI [14]: 7.52 µM
inhibition in vivo at 20 mg/kg [15]: 68.3%
GI50 [16]: 4.15 µM
TGI [16]: 100 µM
CC50 [16]: > 100 µM
GI50 [17]: 3.97 µM
LC50 [17]: > 100 µM
TGI [17]: 18.4 µM
GI50 [18]: 2.78 µM
LC50 (concentration giving 50% net loss of initial cells) [18]: > 100 µM
GI50 [19]: 3.37 µM
LC50 (concentration giving 50% net loss of initial cells) [19]: 77.5 µM
TGI [19]: 9.8 µM
GI50 [20]: 1.72 µM
TGI [20]: 4.36 µM
CC50 [20]: 12.4 µM
GI50 [21]: 3.54 µM
LC50 (net 50% loss of initial cells) [21]: > 100 µM
TGI [21]: 19.7 µM
GI50 [22]: 3.92 µM
LC50 (concentration for 50% net loss of initial cells) [22]: 52.4 µM
TGI [22]: 14.1 µM
GI50 [23]: 3.65 µM
TGI [23]: 24.6 µM
CC50 [23]: > 100 µM
GI50 [24]: 3.11 µM
LC50 (concentration killing 50% of initial cells) [24]: > 100 µM
TGI [24]: 13.6 µM
GI50 [25]: 3.18 µM
LC50 (concentration killing 50% of initial cells) [25]: > 100 µM
GI50 [26]: 2.95 µM
LC50 (concentration killing 50% of initial cells) [26]: 69.3 µM
TGI [26]: 9.61 µM
GI50 [27]: 2.1 µM
LC50 (concentration causing net 50% loss of initial cells) [27]: 12 µM
TGI [27]: 4.75 µM
GI50 [28]: 3.07 µM
LC50 [28]: > 100 µM
TGI [28]: 13.6 µM
GI50 [29]: 3.07 µM
LC50 (concentration causing net 50% loss of initial cells) [29]: 49.2 µM
TGI [29]: 8.77 µM

Cc1cc(O)c(C2=NN(c3ccc(S(N)(=O)=O)cc3)C(c3ccccc3Cl)C2)cc1Cl (stereo unspecified)
GI50 [1]: 2.81 µM
TGI [1]: 10.3 µM
CC50 [1]: 82.3 µM
GI50 [2]: 2.16 µM
TGI [2]: 4.74 µM
CC50 [2]: 18.3 µM
GI50 [3]: 2.55 µM
LC50 [3]: 29.4 µM
TGI [3]: 6.32 µM
GI50 [4]: 5.01 µM
TGI [4]: 20.5 µM
CC50 [4]: 61.4 µM
GI50 [5]: 2.66 µM
TGI [5]: 16.2 µM
CC50 [5]: 48 µM
GI50 [6]: 3.63 µM
TGI [6]: 10.4 µM
CC50 [6]: 32.3 µM
GI50 [7]: 3.71 µM
LC50 [7]: 43.4 µM
TGI [7]: 14.4 µM
inhibition in vivo at 20 mg/kg [8]: 55.3%
GI50 [9]: 2.19 µM
LC50 (net 50% loss of initial cells) [9]: 22 µM
TGI [9]: 5.06 µM
GI50 [10]: 1.59 µM
LC50 (concentration giving net 50% loss of initial cells) [10]: 6.34 µM
TGI [10]: 3.18 µM
GI50 [11]: 11.8 µM
LC50 [11]: > 100 µM
TGI [11]: 79.6 µM
GI50 [12]: 1.81 µM
LC50 (concentration giving net 50% loss of initial cells) [12]: 6.03 µM
TGI [12]: 3.31 µM
GI50 [13]: 3.54 µM
TGI [13]: 16.3 µM
CC50 [13]: 92.3 µM
GI50 [14]: 3.09 µM
LC50 [14]: > 100 µM
TGI [14]: 8.22 µM
inhibition in vivo at 20 mg/kg [15]: 71.4%
GI50 [16]: 1.95 µM
TGI [16]: 4.6 µM
CC50 [16]: > 100 µM
GI50 [17]: 2.64 µM
LC50 [17]: 33.9 µM
TGI [17]: 5.86 µM
GI50 [18]: 1.78 µM
LC50 (concentration giving 50% net loss of initial cells) [18]: 8.95 µM
TGI [18]: 3.99 µM
GI50 [19]: 1.89 µM
LC50 (concentration giving 50% net loss of initial cells) [19]: 6.77 µM
TGI [19]: 3.58 µM
GI50 [20]: 1.76 µM
TGI [20]: 3.15 µM
CC50 [20]: 5.61 µM
GI50 [21]: 3.82 µM
LC50 (net 50% loss of initial cells) [21]: > 100 µM
TGI [21]: 19.3 µM
GI50 [22]: 2.03 µM
LC50 (concentration for 50% net loss of initial cells) [22]: 8.53 µM
TGI [22]: 4.16 µM
GI50 [23]: 2.62 µM
TGI [23]: 6.46 µM
CC50 [23]: > 100 µM
GI50 [24]: 1.79 µM
LC50 (concentration killing 50% of initial cells) [24]: 7.13 µM
TGI [24]: 3.58 µM
GI50 [25]: 3.26 µM
LC50 (concentration killing 50% of initial cells) [25]: > 100 µM
GI50 [26]: 1.89 µM
LC50 (concentration killing 50% of initial cells) [26]: 8.33 µM
TGI [26]: 3.97 µM
GI50 [27]: 1.79 µM
LC50 (concentration causing net 50% loss of initial cells) [27]: 5.9 µM
TGI [27]: 3.25 µM
GI50 [28]: 1.75 µM
LC50 [28]: 6.35 µM
TGI [28]: 3.33 µM
GI50 [29]: 1.98 µM
TGI [29]: 3.66 µM
